Active and inactive are the calls of the source. The calls are words filed in the database; no cut-off is given here.
Assays:
MDA-MB-435 [1] = experiment: Cytotoxicity against human MDA-MB-435 cells after 72 hrs by MTT assay; format: functional, cell-based; conditions: MDA-MB-435, 72 h
PBMC = experiment: Cytotoxicity against human PBMC cells after 72 hrs by Alamar Blue assay; format: cell-based
SF-295 [2] = experiment: Cytotoxicity against human SF295 cells after 72 hrs by MTT assay; format: functional, cell-based; conditions: SF-295, 72 h
HL-60 [3] = experiment: Induction of apoptosis in human HL60 cells assessed as apoptotic nuclei at 5 uM after 24 hrs by acridine orange/ethidium bromide staining based fluorescence microscopy in presence of 1-bromoheptane; format: functional
Outline: (§1)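 Cells exposed 24 h, with or without 24 h pretreatment with 1-bromoheptane. Cell suspension mixed with acridine orange/ethidium bromide (each 100 in PBS) and spread on slide. 300 cells counted per point by fluorescence microscopy to give % apoptotic cells. Mean ± S.E.M. of three experiments.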

HCT-8 [4] = experiment: Induction of apoptosis in human HCT8 cells assessed as apoptotic nuclei at 5 uM after 24 hrs by acridine orange/ethidium bromide staining based fluorescence microscopy in presence of 1-bromoheptane; format: functional; outline: as §1
MDA-MB-435 [5] = experiment: Induction of apoptosis in human MDA-MB-435 cells assessed as apoptotic nuclei at 5 uM after 24 hrs by acridine orange/ethidium bromide staining based fluorescence microscopy in presence of 1-bromoheptane; format: functional; outline: as §1
HL-60 [6] = experiment: Cytotoxicity against human HL60 cells after 72 hrs by MTT assay; format: functional, cell-based; conditions: HL-60, 72 h
MDA-MB-435 [7] = experiment: Induction of apoptosis in human MDA-MB-435 cells assessed as apoptotic nuclei at 5 uM after 24 hrs by acridine orange/ethidium bromide staining based fluorescence microscopy; format: functional; outline: as §1
HL-60 [8] = experiment: Induction of apoptosis in human HL60 cells assessed as apoptotic nuclei at 5 uM after 24 hrs by acridine orange/ethidium bromide staining based fluorescence microscopy; format: functional; outline: as §1
HCT-8 [9] = experiment: Induction of apoptosis in human HCT8 cells assessed as apoptotic nuclei at 5 uM after 24 hrs by acridine orange/ethidium bromide staining based fluorescence microscopy; format: functional; outline: as §1
SF-295 [10] = experiment: Induction of apoptosis in human SF295 cells assessed as apoptotic nuclei at 5 uM after 24 hrs by acridine orange/ethidium bromide staining based fluorescence microscopy in presence of 1-bromoheptane; format: functional; outline: as §1
SF-295 [11] = experiment: Induction of apoptosis in human SF295 cells assessed as apoptotic nuclei at 5 uM after 24 hrs by acridine orange/ethidium bromide staining based fluorescence microscopy; format: functional; outline: as §1
HCT-8 [12] = experiment: Cytotoxicity against human HCT8 cells after 72 hrs by MTT assay; format: functional, cell-based; conditions: HCT-8, 72 h
SF-295 [13] = experiment: Induction of lipid peroxidation in human SF295 cells assessed as increase in TBARS formation at 5 uM after 24 hrs in presence of […]; format: functional, cell-based
Outline: (§2)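 Cells treated 24 h, with or without 24 h pretreatment with 5 mM NAC. Cells lysed with Tris-HCl (15 mM, 1 h) and heated with TCA/HCl/thiobarbituric acid for 15 min at 100 °C, then centrifuged. TBARS read at 532 nm against hydrolyzed 1,1,3,3-tetramethoxypropane standard and normalized to protein.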

SF-295 [14] = experiment: Induction of lipid peroxidation in human SF295 cells assessed as increase in TBARS formation at 5 uM after 24 hrs; format: functional, cell-based; outline: as §2
HL-60 [15] = experiment: DNA damage index, DNA damage in human HL60 cells to DNA damage in human HL60 cells with FPG/ENDO3 DNA repair enzymes in presence of […]; format: functional
Outline: (§3)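 Cells treated 12 h, then alkaline comet slides washed in enzyme buffer (40 mM HEPES, 100 mM KCl, 0.5 mM Na2EDTA, 0.2 mg/mL BSA, pH 8.0). Slides then incubated with FPG (30 min, 37 °C) or ENDOIII (45 min, 37 °C). Enzyme-sensitive sites = total breaks minus buffer-only breaks. 100 cells scored per group. NAC pretreatment 5 mM. Mean ± S.E.M. of three experiments.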

HCT-8 [16] = experiment: DNA damage index, DNA damage in human HCT8 cells to DNA damage in human HL60 cells with FPG/ENDO3 DNA repair enzymes; format: functional; outline: as §3
HL-60 [17] = experiment: DNA damage index, DNA damage in human HL60 cells to DNA damage in human HL60 cells with FPG/ENDO3 DNA repair enzymes; format: functional; outline: as §3
MDA-MB-435 [18] = experiment: Induction of lipid peroxidation in human MDA-MB-435 cells assessed as increase in TBARS formation at 5 uM after 24 hrs; format: functional, cell-based; outline: as §2
MDA-MB-435 [19] = experiment: DNA damage index, DNA damage in human MDA-MB-435 cells to DNA damage in human HL60 cells with FPG/ENDO3 DNA repair enzymes; format: functional; outline: as §3
HL-60 [20] = experiment: Induction of lipid peroxidation in human HL60 cells assessed as increase in TBARS formation at 5 uM after 24 hrs; format: functional, cell-based; outline: as §2
SF-295 [21] = experiment: DNA damage index, DNA damage in human SF295 cells to DNA damage in human HL60 cells with FPG/ENDO3 DNA repair enzymes; format: functional; outline: as §3
HCT-8 [22] = experiment: Induction of lipid peroxidation in human HCT8 cells assessed as increase in TBARS formation at 5 uM after 24 hrs; format: functional, cell-based; outline: as §2
SF-295 [23] = experiment: DNA damage index, DNA damage in human SF295 cells to DNA damage in human HL60 cells with FPG/ENDO3 DNA repair enzymes in presence of […]; format: functional; outline: as §3
HL-60 [24] = experiment: Induction of lipid peroxidation in human HL60 cells assessed as increase in TBARS formation at 5 uM after 24 hrs in presence of […]; format: functional, cell-based; outline: as §2
MDA-MB-435 [25] = experiment: Induction of lipid peroxidation in human MDA-MB-435 cells assessed as increase in TBARS formation at 5 uM after 24 hrs in presence of […]; format: functional, cell-based; outline: as §2
MDA-MB-435 [26] = experiment: DNA damage index, DNA damage in human MDA-MB-435 cells to DNA damage in human HL60 cells with FPG/ENDO3 DNA repair enzymes in presence of […]; format: functional; outline: as §3
HCT-8 [27] = experiment: DNA damage index, DNA damage in human HCT8 cells to DNA damage in human HL60 cells with FPG/ENDO3 DNA repair enzymes in presence of […]; format: functional; outline: as §3
HCT-8 [28] = experiment: Induction of lipid peroxidation in human HCT8 cells assessed as increase in TBARS formation at 5 uM after 24 hrs in presence of […]; format: functional, cell-based; outline: as §2

| SMILES | IC50 (MDA-MB-435 [1]) [µM] | IC50 (PBMC) [µM] | IC50 (SF-295 [2]) [µM] | Activity (HL-60 [3]) [%] | Activity (HCT-8 [4]) [%] | Activity (MDA-MB-435 [5]) [%] | IC50 (HL-60 [6]) [µM] | Activity (MDA-MB-435 [7]) [%] | Activity (HL-60 [8]) [%] | Activity (HCT-8 [9]) [%] | Activity (SF-295 [10]) [%] | Activity (SF-295 [11]) [%] | IC50 (HCT-8 [12]) [µM] | further results |
| --- | --- | --- | --- | --- | --- | --- | --- | --- | --- | --- | --- | --- | --- | --- |
| CC(C)CCC1=C(OC2(CCC(C)C)C(=O)C(=O)c3ccccc3C2=O)C(=O)c2ccccc2C1=O (stereo unspecified) | > 10.3 | > 10.3 | > 10.3 | 4.17 | 11.46 | 7.44 | > 10.3 | 9.51 | 8.13 | 8.71 | 8.01 | 7.94 | > 10.3 |  |
| CCCC1=C(OC2(CCC)C(=O)C(=O)C3=C(CCCC3)C2=O)C(=O)C2=C(CCCC2)C1=O (stereo unspecified) | > 11.4 | > 11.4 | > 11.4 | 11.04 | 11.7 | 12.09 | > 11.4 | 8.56 | 9.13 | 9.27 | 13.97 | 11.73 | > 11.4 |  |
| Cc1cccc(-c2nc3ccc4c(c3[nH]2)C(=O)c2ccccc2C4=O)c1 | > 14.8 | > 14.8 | > 14.8 | 6.18 | 7.28 | 6.17 | > 14.8 | 9.81 | 7.33 | 12.01 | 7.38 | 10.05 | > 14.8 |  |
| CC1(C)CC2=C(O1)c1ccccc1C(=O)C2=O [NOR-BETA-LAPACHONE] |  | > 21.9 |  |  |  |  |  |  |  |  |  |  |  | Activity (SF-295 [13]): inactive; Activity (SF-295 [14]): Active; Ratio (HL-60 [15]): 12.36; Ratio (HCT-8 [16]): 63.25; Ratio (HL-60 [17]): 67.19; Activity (MDA-MB-435 [18]): Active; Ratio (MDA-MB-435 [19]): 78.52; Activity (HL-60 [20]): Active; Ratio (SF-295 [21]): 63.81; Activity (HCT-8 [22]): Active; Ratio (SF-295 [23]): 9.18; Activity (HL-60 [24]): inactive; Activity (MDA-MB-435 [25]): inactive; Ratio (MDA-MB-435 [26]): 7.49; Ratio (HCT-8 [27]): 10.48; Activity (HCT-8 [28]): inactive |

From ChEMBL document CHEMBL1649387, “Synthesis and evaluation of quinonoid compounds against tumor cell lines” (Eur J Med Chem, 2011)
